The text below walks through data of ChEMBL document CHEMBL1139354, “New derivatives of farnesylthiosalicylic acid (salirasib) for cancer treatment: farnesylthiosalicylamide inhibits tumor growth in nude mice models” (J Med Chem, 2009).

Active and inactive are the calls of the source.

By inhibition is commonly meant the change of the read-out against control, counted positive when it falls. As a reminder, the IC50 is the point on the concentration scale where inhibition reaches its midpoint. A word on the inhibition in vivo: it is the percentage by which the read-out fell short of the control. In general, half-life refers to the time needed for the level to fall by half in the phase considered. One may read the Cmax as the peak of the concentration-time curve. Usually AUC(0-inf) stands for total exposure, with the tail of the curve extrapolated.

Data set [1] relates to PANC-1. Description: Effect on Ras signaling in human PANC1 cells assessed as inhibition of total Ras-GTP level at 50 uM after 24 hrs by immunoblot method. The settings on record: PANC-1, 24 h. Format: functional. The essentials: (§1)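 Cells were seeded at 1.5 × 10⁶ per 10-cm dish, grown 24 h, then exposed to 50 µM or 0.1% DMSO for 24 h. Lysates in Tris pH 7.6/MgCl2/NaCl/NP40/DTT buffer went through a GST-Raf-RBD pull-down, followed by immunoblots with pan-Ras or isoform-specific antibodies. Bands were detected by ECL and quantified by densitometry. Inhibition was calculated as control active-Ras % minus treated active-Ras % (mean ± SD).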

The subject of data set [2] is PANC-1. Description: Effect on Ras signaling in human PANC1 cells assessed as inhibition of KRas-GTP level at 50 uM after 24 hrs by immunoblot method. Format: functional. To be noted: PANC-1, 24 h. The essentials:
as §1
On the technique in general: In western blotting, separated proteins are transferred to a membrane and probed.

Data set [3] can be described thus: Effect on Ras signaling in human U87 cells assessed as inhibition of total Ras-GTP level at 50 uM after 24 hrs by immunoblot method. Format: functional, cell-based. To be noted: U-87MG ATCC. In short, it runs like this:
as §1

Data set [4] can be described thus: Cytotoxicity against human U87 cells after 5 to 7 days. Format: functional, cell-based, U-87MG ATCC. To be noted: U-87 MG. In short, it runs like this: (§2)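 U87 or Panc-1 cells were seeded at 5000 per well in DMEM/10% FCS and grown 24 h. Cells were then exposed to 6.25-100 µM in medium with 0.1% DMSO, or to vehicle. After 5-7 days cells were counted directly and IC50 was read from growth curves (2 independent experiments, n = 8, mean ± SD).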

Data set [5] can be described thus: Effect on Ras signaling in human U87 cells assessed as inhibition of HRas-GTP level at 50 uM after 24 hrs by immunoblot method. Format: functional, cell-based. To be noted: U-87MG ATCC. In short, it runs like this: as §1
Data set [6] is described as follows: Effect on Ras signaling in human U87 cells assessed as inhibition of KRas-GTP level at 50 uM after 24 hrs by immunoblot method. Format: functional, cell-based. To be noted: U-87MG ATCC. The essentials: as §1
The nature of data set [7]: Effect on Ras signaling in human U87 cells assessed as inhibition of NRas-GTP level at 50 uM after 24 hrs by immunoblot method. To be noted: U-87MG ATCC. Format: functional, cell-based. In short, it runs like this: as §1
In data set [8] the test system is PANC-1. Nature of the data set: Cytotoxicity against human PANC1 cells after 5 to 7 days. Format: functional, cell-based. In short, it runs like this:
as §2

For data set [9], the system named is PANC-1. Description: Effect on Ras signaling in human PANC1 cells assessed as inhibition of NRas-GTP level at 50 uM after 24 hrs by immunoblot method. Format: functional. The settings on record: PANC-1, 24 h. The essentials: as §1
The test system of data set [10] is PANC-1. Nature of the data set: Effect on Ras signaling in human PANC1 cells assessed as decrease in phospho-ERK level at 50 uM after 24 hrs by immunoblot method. Format: functional, cell-based. The essentials: (§3)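 Cells were seeded at 1.5 × 10⁶ per 10-cm dish, grown overnight in 10% FCS, then treated with 50 µM or 0.1% DMSO for 24 h. Lysates in Tris pH 7.6/MgCl2/NaCl/NP40/DTT buffer were immunoblotted for phospho-ERK1/2 and phospho-Akt, with β-tubulin as loading reference. Detection was by ECL.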

The nature of data set [11]: Antitumor activity against human U87 cells xenografted CD1-Nu mouse at 100 mg/kg, po twice daily assessed as inhibition of tumor growth after 9 days. To be noted: U-87 MG, 216 h. Format: functional, U-87MG ATCC. The essentials: (§4)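 Nude mice under ketamine/xylazine received 5 × 10⁵ U87 cells into the striatum (1 µL/min for 5 min). Gd-DTPA contrast MRI on day 4 confirmed tumors and mice were grouped by size. From day 5 they received 100 mg/kg orally twice a day in corn oil, or vehicle. Tumor volumes were read from T1-weighted follow-up MRI. Normalized growth was taken as (follow-up volume − initial volume)/initial volume (n = 7, Mann-Whitney).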
For orientation: In xenograft studies the graft and the host belong to different species.

Data set [12] in a line: Elimination half life in Sprague-Dawley rat at 100 mg/kg, po. The settings on record: in vivo. Format: ADME, organism-based. Also on record: dose 100 mg/kg, route oral. The essentials:
(§5)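 Male Sprague-Dawley rats (275-285 g) given a single oral dose of 100 mg/kg in corn oil. Arterial blood was taken under anesthesia at 10-330 min (4 animals per time point). Plasma was protein-precipitated with acetonitrile, propranolol served as internal standard, and samples were run on isocratic C18 LC-MS/MS (calibration 1-2500 ng/mL). Parameters came from a noncompartmental fit of the mean concentration-time data.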

A short description of data set [13]: Antitumor activity against human U87 cells xenografted CD1-Nu mouse at 100 mg/kg, po twice daily assessed as inhibition of tumor growth after 4 days. Format: functional, U-87MG ATCC. The settings on record: U-87 MG, 96 h. In short, it runs like this: as §4
Data set [14] in a line: Effect on Ras signaling in human U87 cells assessed as decrease in phospho-ERK level at 50 uM after 24 hrs by immunoblot method. Format: functional, cell-based. To be noted: U-87MG ATCC. The essentials: as §3
The nature of data set [15]: Cmax in Sprague-Dawley rat at 100 mg/kg, po. Format: ADME, organism-based. Also on record: dose 100 mg/kg, route oral. To be noted: in vivo. The essentials:
as §5

The test system of data set [16] is PANC-1. Nature of the data set: Antitumor activity against human PANC1 cells xenografted CD1-Nu mouse at 100 mg/kg, po daily assessed as decrease in tumor weight after 18 days.
A further data set relates to U-87MG ATCC. Nature of the data set: Antitumor activity against human U87 cells xenografted CD1-Nu mouse at 100 mg/kg, po twice daily assessed as increase tumor volume after 9 days. Also on record: dose 100 mg/kg. Format: functional, organism-based. The essentials:
as §4

The test system of data set [17] is PANC-1. Nature of the data set: Effect on Ras signaling in human PANC1 cells assessed as decrease in phospho-AKT level at 50 uM after 24 hrs by immunoblot method. Format: functional, cell-based. The essentials:
as §3

The nature of data set [18]: AUC (0 to infinity) in Sprague-Dawley rat at 100 mg/kg, po. Format: ADME, organism-based. On the set-up: time infinity, dose 100 mg/kg, route oral. To be noted: plasma. In short, it runs like this: as §5
Data set [19] in a line: Effect on Ras signaling in human U87 cells assessed as decrease in phospho-AKT level at 50 uM after 24 hrs by immunoblot method. Format: functional, cell-based. The settings on record: U-87MG ATCC. The essentials:
as §3

Data set [20] can be described thus: AUC (0 to infinity) in Sprague-Dawley rat at 40 mg/kg, po. On the set-up: time infinity, dose 40 mg/kg, route oral. The settings on record: plasma. Format: ADME, organism-based.
A short description of data set [21]: Cmax in Sprague-Dawley rat at 40 mg/kg, po. To be noted: in vivo. On the set-up: dose 40 mg/kg, route oral. Format: ADME, organism-based.
Data set [22] can be described thus: Elimination half life in Sprague-Dawley rat at 40 mg/kg, po. Format: ADME, organism-based. Also on record: dose 40 mg/kg, route oral. The settings on record: in vivo.

On to `CC(C)=CCC/C(C)=C/CC/C(C)=C/CSc1ccccc1C(=O)N(C)C`, for which the figures for the inhibition at 50 µM in the data set with PANC-1 [1], in the data set with PANC-1 [2] and with PANC-1 [9] were 38.6%, 48% and 13.6%, respectively. The inhibition in data set [3] turned out to be 45.4%; in data set [5], 14%; in data set [6], 28%; in [7] it was 41%. Besides, the figures for the IC50 (in [4]; with PANC-1 [8]) were 20 µM and 22 µM, respectively.

As to `COCOC(=O)c1ccccc1SC/C=C(\C)CC/C=C(\C)CCC=C(C)C`, the inhibition at 50 µM in the data set on PANC-1 [1] was found to be 2.6%; in the data set with PANC-1 [2], 19.9%. Moreover, the IC50 was 10 µM in [4] and 12 µM in the data set with PANC-1 [8]. Moreover, the values for the inhibition in data set [6] and in data set [7] were 4.8% and 5.1%, respectively.

Regarding `COC(=O)c1ccccc1SC/C=C(\C)CC/C=C(\C)CCC=C(C)C`, the inhibition at 50 µM in the data set on PANC-1 [1] was determined as 5.3%; in the data set with PANC-1 [2] it was 11.9%. The IC50 in [4] worked out at 10 µM; with PANC-1 [8] it was 30 µM. The inhibition in data set [6] was 23.8%; in data set [7], 18.7%.

On to `CC(C)=CCC/C(C)=C/CC/C(C)=C/CSc1ccccc1C(N)=O`, for which the outcome with PANC-1 [10] and in the data set with PANC-1 [17] was inactive. Besides, the inhibition in vivo at 100 mg/kg stood at 50% in data set [11] and 80% in data set [13]. In data set [12], this molecule yielded a half-life of 314 min. Further, the inhibition at 50 µM stood at 37.4% in the data set with PANC-1 [1], 56% in the data set on PANC-1 [2] and 8.6% with PANC-1 [9]. The results for the inhibition in data set [3], in [6] and in [7] were 33%, 50.8% and 37.3%, respectively. For the same molecule, the result (in data set [14]; in the data set on PANC-1 [16]; with U-87MG ATCC; in data set [19]) was Active. In addition, the IC50 in data set [4] came out at 10 µM; in the data set with PANC-1 [8] it was 20 µM. The molecule also displayed a Cmax in [15] of 371 ng/mL. In [18], this molecule had an AUC(0-inf) of 1810 ng·h/mL.

`CC(C)=CCC/C(C)=C/CC/C(C)=C/CSc1ccccc1C(=O)O` [SALIRASIB]: the AUC(0-inf) in data set [20] is 6210 ng·h/mL. Moreover, the results for the IC50 (in [4]; in the data set on PANC-1 [8]) were 50 µM and 35 µM, respectively. This molecule also registered a peak concentration (Cmax) in data set [21] of 2160 ng/mL. In [22], this molecule yielded a half-life of 142 min.

Turning to `CNC(=O)c1ccccc1SC/C=C(\C)CC/C=C(\C)CCC=C(C)C`, the values for the inhibition at 50 µM in the data set with PANC-1 [1], with PANC-1 [2] and in the data set with PANC-1 [9] were 39.7%, 52% and 18.8%, respectively. Moreover, the inhibition was determined as 34.7% in data set [3], 32.6% in data set [6] and 22.5% in [7]. Further, the IC50 in data set [4] turned out to be 18 µM; in the data set with PANC-1 [8], 10 µM.

As for `CC(C)=CCC/C(C)=C/CC/C(C)=C/CSc1ccccc1C(=O)OCc1ccccc1`, the IC50 in [4] is 30 µM; with PANC-1 [8], 95 µM.

Take `CC(C)=CCC/C(C)=C/CC/C(C)=C/CSc1ccccc1C(=O)OC(C)C`: the IC50 in data set [4] is 52 µM; in the data set on PANC-1 [8], 70 µM.
